Results published in ChEMBL document CHEMBL1138683 (J Med Chem, 2004).

Tests used:
[1] = Anti convulsant activity administered intra peritoneally to mouse for toxicity at 0.5 hr with dose of 300 mg/kg; 4/4= No of animals exhibiting toxicity /No of animals tested; type: organism-based; parameters: dose 300 mg/kg; conditions: in vivo, ip
[2] = system: Mus musculus; assay: Anti convulsant activity administered intra peritoneally to mouse at maximal electroshock test at 4 hr after the drug administered with dose of 100 mg/kg; 0/3= No of animals protected /No of animals tested; type: functional
[3] = system: Mus musculus; assay: Anti convulsant activity administered intra peritoneally to mouse for subcutaneous metrazol test at 4 hr with dose of 300 mg/kg; 0/1= No of animals protected /No of animals tested; type: functional
[4] = Anti convulsant activity administered intra peritoneally to mouse for toxicity at 4 hr with dose of 100 mg/kg; 0/4= No of animals exhibiting toxicity /No of animals tested; type: organism-based; parameters: dose 100 mg/kg; conditions: in vivo, ip
[5] = system: Mus musculus; assay: Anti convulsant activity administered intra peritoneally to mouse for subcutaneous metrazol test at 0.5 hr with dose of 30 mg/kg; 0/1= No of animals protected /No of animals tested; type: functional
[6] = system: Mus musculus; assay: Anti convulsant activity administered intra peritoneally to mouse for subcutaneous metrazol test at 0.5 hr with dose of 100 mg/kg; 0/1= No of animals protected /No of animals tested; type: functional
[7] = system: Mus musculus; assay: Anti convulsant activity administered intra peritoneally to mouse at maximal electroshock test at 4 hr after the drug administered with dose of 30 mg/kg; 0/1= No of animals protected /No of animals tested; type: functional
[8] = Anti convulsant activity administered intra peritoneally to mouse for toxicity at 4 hr with dose of 30 mg/kg; 0/2= No of animals exhibiting toxicity /No of animals tested; type: organism-based; parameters: dose 30 mg/kg; conditions: in vivo, ip
[9] = system: Mus musculus; assay: Anti convulsant activity administered intra peritoneally to mouse at maximal electroshock test at 4 hr after the drug administered with dose of 300 mg/kg; 0/1= No of animals protected /No of animals tested; type: functional
[10] = Anti convulsant activity administered intra peritoneally to mouse for toxicity at 0.5 hr with dose of 30 mg/kg; 0/4= No of animals exhibiting toxicity /No of animals tested; type: organism-based; parameters: dose 30 mg/kg; conditions: in vivo, ip
[11] = system: Mus musculus; assay: Anti convulsant activity administered intra peritoneally to mouse for subcutaneous metrazol test at 4 hr after the drug administered with dose of 100 mg/kg; 0/1= No of animals protected /No of animals tested; type: functional
[12] = system: Rattus norvegicus; assay: Anticonvulsant activity after oral administration of 30 mg/kg dose after 4 hr in rats; +means 25% of animals protected; type: functional, organism-based; parameters: dose 30 mg/kg
How it was run: (§1)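 Oral dosing of rats at a single dose, compound dissolved or suspended in 0.5% methylcellulose. Protection in the MES or scMet test checked 15 min, 30 min, 1 h, 2 h and 4 h after dosing. Scored as 25/50/75/100% of animals protected (+ to ++++), – for none.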

[13] = system: Mus musculus; assay: Anti convulsant activity administered intra peritoneally to mouse at maximal electroshock test at 0.5 hr after the drug administered with dose of 100 mg/kg; 0/3= No of animals protected /No of animals tested; type: functional
[14] = system: Mus musculus; assay: Anti convulsant activity administered intra peritoneally to mouse for subcutaneous metrazol test at 4 hr after the drug administered with dose of 30 mg/kg; 0/1= No of animals protected /No of animals tested; type: functional; conditions: route intraperitoneal
[15] = system: Mus musculus; assay: Anti convulsant activity administered intra peritoneally to mouse at maximal electroshock test at 0.5 hr after the drug administered with dose of 300 mg/kg; 1/1= No of animals protected /No of animals tested; type: functional
[16] = system: Rattus norvegicus; assay: Anticonvulsant activity after oral administration of 30 mg/kg dose after 15 min in rats; + means 25% of the animals protected; type: functional, organism-based; parameters: dose 30 mg/kg; how it was run: as §1
[17] = system: Mus musculus; assay: Anti convulsant activity administered intra peritoneally to mouse for subcutaneous metrazol test at 0.5 hr with dose of 300 mg/kg; 1/1= No of animals protected /No of animals tested; type: functional
[18] = Anti convulsant activity administered intra peritoneally to mouse for toxicity at 4 hr with dose of 300 mg/kg; 1/2= No of animals exhibiting toxicity /No of animals tested; type: organism-based; parameters: dose 300 mg/kg; conditions: in vivo, ip
[19] = Anti convulsant activity administered intra peritoneally to mouse for toxicity at 0.5 hr with dose of 100 mg/kg; 0/8= No of animals exhibiting toxicity /No of animals tested; type: organism-based; parameters: dose 100 mg/kg; conditions: in vivo, ip
[20] = system: Mus musculus; assay: Anti convulsant activity administered intra peritoneally to mouse at maximal electroshock test at 0.5 h after the drug administered with dose of 30 mg/kg; 0/1= No of animals protected /No of animals tested; type: functional
[21] = system: Rattus norvegicus; assay: Anticonvulsant activity after oral administration of 100 mg/kg dose after 15 min in rats;+means 25% of the animals protected; type: functional, organism-based; parameters: dose 100 mg/kg; how it was run: as §1
[22] = system: Rattus norvegicus; assay: Anticonvulsant activity after oral administration of 50 mg/kg dose after 30 min in rats; + means 25% of the animal protected; type: functional, organism-based; parameters: dose 50 mg/kg; how it was run: as §1
[23] = system: Rattus norvegicus; assay: Anticonvulsant activity after oral administration of 100 mg/kg dose after 1 hr in rats; + means 25% of the animals protected; type: functional, organism-based; parameters: dose 100 mg/kg; how it was run: as §1
[24] = system: Mus musculus; assay: Anti convulsant activity administered intra peritoneally to mouse for subcutaneous metrazol test at 0.5 h with dose of 300 mg/kg; 0/1= No of animals protected /No of animals tested; type: functional
[25] = Anti convulsant activity administered intra peritoneally to mouse for toxicity at 4 hr with dose of 300 mg/kg; 0/2= No of animals exhibiting toxicity /No of animals tested; type: organism-based; parameters: dose 300 mg/kg; conditions: in vivo, ip
[26] = system: Rattus norvegicus; assay: Anticonvulsant activity after oral administration of 50 mg/kg dose after 2 hr in rats; ++ means 50% of the animal is protected; type: functional, organism-based; parameters: dose 50 mg/kg; how it was run: as §1
[27] = Anti convulsant activity administered intra peritoneally to mouse for toxicity at 0.5 hr with dose of 100 mg/kg; 1/8= No of animals exhibiting toxicity /No of animals tested; type: organism-based; parameters: dose 100 mg/kg; conditions: in vivo, ip
[28] = system: Rattus norvegicus; assay: Anticonvulsant activity after oral administration of 50 mg/kg dose after 4 hr in rats;+ means 25% of the animals protected; type: functional, organism-based; parameters: dose 50 mg/kg
How it was run: (§2)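 Rats dosed orally with compound dissolved or suspended in 0.5% methylcellulose (0.04 mL per 10 g body weight). Anticonvulsant protection (MES or scMet) and toxicity scored at 15 min, 30 min, 1 h, 2 h and 4 h after dosing. Graded in steps of 25% of animals protected or showing toxicity.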

[29] = system: Rattus norvegicus; assay: Anticonvulsant activity after oral administration of 50 mg/kg dose after 15 min in rats; ++ means 50% of the animal protected; type: functional, organism-based; parameters: dose 50 mg/kg; how it was run: as §1
[30] = system: Mus musculus; assay: Anti convulsant activity administered intra peritoneally to mouse at maximal electroshock test at 4 hr after the drug administered with dose of 300 mg/kg; 1/1= No of animals protected /No of animals tested; type: functional
[31] = system: Rattus norvegicus; assay: Anticonvulsant activity after oral administration of 100 mg/kg dose after 2 hr in rats; + means 25% of the animals protected; type: functional, organism-based; parameters: dose 100 mg/kg; how it was run: as §1
[32] = system: Mus musculus; assay: Anticonvulsant activity administered intra peritoneally to mouse at subcutaneous metrazol test; type: functional; conditions: sc
[33] = system: Rattus norvegicus; assay: Anticonvulsant activity administered orally to rat at subcutaneous metrazol test; type: functional
[34] = system: Rattus norvegicus; assay: Anticonvulsant activity after oral administration of 50 mg/kg dose after 1 hr in rats;+means 25% of the animals protected; type: functional, organism-based; parameters: dose 50 mg/kg; how it was run: as §1
[35] = system: Rattus norvegicus; assay: Anticonvulsant activity after oral administration of 50 mg/kg dose after 30 min in rats; ++ means 50% of the animal protected; type: functional, organism-based; parameters: dose 50 mg/kg; how it was run: as §2
[36] = system: Rattus norvegicus; assay: Anticonvulsant activity after oral administration of 50 mg/kg dose after 2 hr in rats; +++ means 75% of the animal is protected; type: functional, organism-based; parameters: dose 50 mg/kg; how it was run: as §1
[37] = system: Rattus norvegicus; assay: Anticonvulsant activity after oral administration of 125 mg/kg dose after 30 min in rats;++ means 50% of the animals protected; type: functional, organism-based; parameters: dose 125 mg/kg; how it was run: as §1
[38] = system: Mus musculus; assay: Anticonvulsant activity administered intra peritoneally to mouse at maximal electro shock test; the interval in parenthesis stands for 95% confidence interval; type: functional
[39] = Anticonvulsant activity administered intra peritoneally to mouse for toxicity; conditions: in vivo, ip

Compound	Toxicity [1]	Activity [2]	Activity [3]	Toxicity [4]	Activity [5]	Activity [6]	Activity [7]	Toxicity [8]	Toxicity [10]	Activity [11]	Activity [13]	Activity [14]	Activity [15]	Activity [20]	Activity [24]	Toxicity [25]	Toxicity [27]	Activity [30]	ED50 [32]	also measured
CC1(C)C(C(=O)NCCF)C1(C)C	4	0	1	0	0	0	0	0	0	0	0	0	1	0						Activity [9]: 0; Activity [12]: 25% of animals protected; Activity [16]: 25% of animals protected; Activity [17]: 1; Toxicity [18]: 1; Toxicity [19]: 0
CNC(=O)NC(=O)C1C(C)(C)C1(C)C	4	0	0	0	0	0	0	0	0	0	0	0	1	0	0	0	1	1		Anticonvulsant Activity [21]: 25% of the animals protected; Activity [22]: 25% of the animal protected; Activity [23]: 25% of the animal protected; Activity [26]: 25% of the animal protected; Activity [28]: 25% of the animal protected; Activity [29]: 25% of the animal protected; Activity [31]: 25% of the animal protected
CCCC(CCC)C(=O)O [VALPROIC ACID]																			220 mg/kg	ED50 [33]: 646 mg/kg
CN(C)C(=O)NC(=O)C1C(C)(C)C1(C)C		0	0	0	0	0	0	0	0	0	0	0	1		0	0	1	1		Activity [34]: 25% of the animals protected; Activity [35]: 25% of the animals protected; Activity [36]: 25% of the animals protected; Activity [37]: 25% of the animals protected
CC1(C)C(C(=O)NCO)C1(C)C																			120 mg/kg	ED50 [38]: > 220 mg/kg; TD50 [39]: 146 mg/kg
